Results reported in ChEMBL document CHEMBL4339192, “De Novo Designed Amphipathic α-Helical Antimicrobial Peptides Incorporating Dab and Dap Residues on the Polar Face To Treat the Gram-Negative Pathogen, Acinetobacter baumannii” (J Med Chem, 2019).
In brackets after ≈: the same amount, converted by molar mass. Where a SMILES comes first, the peptide text is derived from it. [ ]: non-standard residue; d: D form. dOrn = NCCC[C@@H](N)C(=O)O

How the values were obtained:
Assay type in all cases: functional
Acinetobacter baumannii [1] = test: Antibacterial activity against Acinetobacter baumannii 649 measured after 24 hrs in presence of 25% human serum by microtiter dilution method; conditions: Acinetobacter baumannii, 649, 24 h
In short: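 Blood strain 649 was tested by MH broth microdilution with and without 25% (v/v) human serum added to the medium. The test used a final inoculum of 5 × 10^5 cfu/mL and incubation at 37 °C. The ratio is the MIC in serum over the MIC in MH alone.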

Acinetobacter baumannii [2] = test: Antibacterial activity against Acinetobacter baumannii 649 measured after 24 hrs by microtiter dilution method; conditions: Acinetobacter baumannii, 649, 24 h
In short: (§1)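 Broth microdilution in Mueller-Hinton (MH) medium. […] Plates were incubated 24 h at 37 °C. MIC was the lowest peptide concentration that inhibited growth, based on three sets of replicates.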

Acinetobacter baumannii [3] = test: Antibacterial activity against Acinetobacter baumannii isolate 1001611 measured after 24 hrs by microtiter dilution method; conditions: isolate 1001611, 24 h; in short: as §1
Acinetobacter baumannii [4] = test: Antibacterial activity against Acinetobacter baumannii isolate 1021371 measured after 24 hrs by microtiter dilution method; conditions: isolate 1021371, 24 h; in short: as §1
Acinetobacter baumannii [5] = test: Antibacterial activity against Acinetobacter baumannii isolate 952654 measured after 24 hrs by microtiter dilution method; conditions: isolate 952654, 24 h; in short: as §1
Acinetobacter baumannii [6] = test: Antibacterial activity against Acinetobacter baumannii isolate 9383370 measured after 24 hrs by microtiter dilution method; conditions: isolate 9383370, 24 h; in short: as §1
Acinetobacter baumannii [7] = test: Antibacterial activity against Acinetobacter baumannii isolate 961997 measured after 24 hrs by microtiter dilution method; conditions: isolate 961997, 24 h; in short: as §1
Acinetobacter baumannii [8] = test: Antibacterial activity against Acinetobacter baumannii isolate 1002956 measured after 24 hrs by microtiter dilution method; conditions: isolate 1002956, 24 h; in short: as §1
Acinetobacter baumannii [9] = test: Antibacterial activity against Acinetobacter baumannii isolate 977751 measured after 24 hrs by microtiter dilution method; conditions: isolate 977751, 24 h; in short: as §1
Acinetobacter baumannii [10] = test: Antibacterial activity against Acinetobacter baumannii isolate 1035166 measured after 24 hrs by microtiter dilution method; conditions: isolate 1035166, 24 h; in short: as §1
Acinetobacter baumannii [11] = test: Antibacterial activity against Acinetobacter baumannii isolate 1010282 measured after 24 hrs by microtiter dilution method; conditions: isolate 1010282, 24 h; in short: as §1
Acinetobacter baumannii [12] = test: Antibacterial activity against Acinetobacter baumannii isolate 1010245 measured after 24 hrs by microtiter dilution method; conditions: isolate 1010245, 24 h; in short: as §1
Acinetobacter baumannii [13] = test: Antibacterial activity against Acinetobacter baumannii isolate 1017395 measured after 24 hrs by microtiter dilution method; conditions: isolate 1017395, 24 h; in short: as §1
Acinetobacter baumannii [14] = test: Antibacterial activity against Acinetobacter baumannii isolate 968886 measured after 24 hrs by microtiter dilution method; conditions: isolate 968886, 24 h; in short: as §1
Acinetobacter baumannii [15] = test: Antibacterial activity against Acinetobacter baumannii isolate 964304 measured after 24 hrs by microtiter dilution method; conditions: isolate 964304, 24 h; in short: as §1
Acinetobacter baumannii [16] = test: Antibacterial activity against Acinetobacter baumannii isolate 963659 measured after 24 hrs by microtiter dilution method; conditions: isolate 963659, 24 h; in short: as §1
Acinetobacter baumannii [17] = test: Antibacterial activity against Acinetobacter baumannii isolate 1018887 measured after 24 hrs by microtiter dilution method; conditions: isolate 1018887, 24 h; in short: as §1
Acinetobacter baumannii [18] = test: Antibacterial activity against Acinetobacter baumannii isolate 1035794 measured after 24 hrs by microtiter dilution method; conditions: isolate 1035794, 24 h; in short: as §1
Acinetobacter baumannii [19] = test: Antibacterial activity against Acinetobacter baumannii isolate 981650 measured after 24 hrs by microtiter dilution method; conditions: isolate 981650, 24 h; in short: as §1
Acinetobacter baumannii [20] = test: Antibacterial activity against Acinetobacter baumannii isolate 965463 measured after 24 hrs by microtiter dilution method; conditions: isolate 965463, 24 h; in short: as §1
Acinetobacter baumannii [21] = test: Antibacterial activity against polymyxin B/colistin-resistant Acinetobacter baumannii M89963 measured after 24 hrs by microtiter dilution method; conditions: M89963, 24 h; in short: as §1
Acinetobacter baumannii [22] = test: Antibacterial activity against polymyxin B/colistin-resistant Acinetobacter baumannii M89955 measured after 24 hrs by microtiter dilution method; conditions: M89955, 24 h; in short: as §1
Acinetobacter baumannii [23] = test: Antibacterial activity against polymyxin B/colistin-resistant Acinetobacter baumannii M89953 measured after 24 hrs by microtiter dilution method; conditions: M89953, 24 h; in short: as §1
Acinetobacter baumannii [24] = test: Antibacterial activity against polymyxin B/colistin-resistant Acinetobacter baumannii M89952 measured after 24 hrs by microtiter dilution method; conditions: M89952, 24 h; in short: as §1
Acinetobacter baumannii [25] = test: Antibacterial activity against polymyxin B/colistin-resistant Acinetobacter baumannii M89951 measured after 24 hrs by microtiter dilution method; conditions: M89951, 24 h; in short: as §1
Acinetobacter baumannii [26] = test: Antibacterial activity against polymyxin B/colistin-resistant Acinetobacter baumannii M89949 measured after 24 hrs by microtiter dilution method; conditions: M89949, 24 h; in short: as §1
Acinetobacter baumannii [27] = test: Antibacterial activity against polymyxin B/colistin-resistant Acinetobacter baumannii M89941 measured after 24 hrs by microtiter dilution method; conditions: M89941, 24 h; in short: as §1
Acinetobacter baumannii [28] = test: Antibacterial activity against Acinetobacter baumannii isolate 1007660 measured after 24 hrs by microtiter dilution method; conditions: isolate 1007660, 24 h; in short: as §1
Acinetobacter baumannii [29] = test: Antibacterial activity against Acinetobacter baumannii isolate 963618 measured after 24 hrs by microtiter dilution method; conditions: isolate 963618, 24 h; in short: as §1

| SMILES | MIC (Acinetobacter baumannii [1]) | MIC (Acinetobacter baumannii [2]) | MIC (Acinetobacter baumannii [3]) | MIC (Acinetobacter baumannii [4]) | MIC (Acinetobacter baumannii [5]) | MIC (Acinetobacter baumannii [6]) | MIC (Acinetobacter baumannii [7]) | MIC (Acinetobacter baumannii [8]) | MIC (Acinetobacter baumannii [9]) | MIC (Acinetobacter baumannii [10]) | MIC (Acinetobacter baumannii [11]) | MIC (Acinetobacter baumannii [12]) | MIC (Acinetobacter baumannii [13]) | MIC (Acinetobacter baumannii [14]) | MIC (Acinetobacter baumannii [21]) | MIC (Acinetobacter baumannii [22]) | MIC (Acinetobacter baumannii [23]) | MIC (Acinetobacter baumannii [25]) | MIC (Acinetobacter baumannii [26]) | MIC (Acinetobacter baumannii [27]) | further results |
| --- | --- | --- | --- | --- | --- | --- | --- | --- | --- | --- | --- | --- | --- | --- | --- | --- | --- | --- | --- | --- | --- |
| CC(=O)N[C@H](CCCCN)C(=O)N[C@H](CC(C)C)C(=O)N[C@H](CCCCN)C(=O)N[C@H](CO)C(=O)N[C@H](CC(C)C)C(=O)N[C@H](CC(C)C)C(=O)N[C@H](CCCCN)C(=O)N[C@@H](C(=O)N[C@H](CC(C)C)C(=O)N[C@H](CO)C(=O)N[C@H](CCCCN)C(=O)N[C@H](C)C(=O)N[C@H](CCCCN)C(=O)N[C@H](C)C(=O)N[C@H](C)C(=O)N[C@H](CCCCN)C(=O)N[C@H](CC(C)C)C(=O)N[C@H](CCCCN)C(=O)N[C@@H](C(=O)N[C@H](CC(C)C)C(=O)N[C@H](CC(C)C)C(=O)N[C@H](CCCCN)C(=O)N[C@H](C)C(=O)N[C@H](CC(C)C)C(=O)N[C@H](CO)C(=O)N[C@H](CCCCN)C(N)=O)[C@H](C)O)[C@H](C)O (Ac-[dK][dL][dK][dS][dL][dL][dK][dT][dL][dS][dK][dA][dK][dA][dA][dK][dL][dK][dT][dL][dL][dK][dA][dL][dS][dK]-NH2) | 0.3 µM | 0.3 µM (≈ 0.86 µg/mL) | 0.7 µM (≈ 2.01 µg/mL) | 0.7 µM (≈ 2.01 µg/mL) | 0.7 µM (≈ 2.01 µg/mL) | 0.7 µM (≈ 2.01 µg/mL) | 1.4 µM (≈ 4.01 µg/mL) | 0.3 µM (≈ 0.86 µg/mL) | 0.3 µM (≈ 0.86 µg/mL) | 0.7 µM (≈ 2.01 µg/mL) | 0.7 µM (≈ 2.01 µg/mL) | 0.7 µM (≈ 2.01 µg/mL) | 0.7 µM (≈ 2.01 µg/mL) | 0.7 µM (≈ 2.01 µg/mL) | 0.7 µM (≈ 2.01 µg/mL) | 0.3 µM (≈ 0.86 µg/mL) | 0.7 µM (≈ 2.01 µg/mL) | 0.3 µM (≈ 0.86 µg/mL) | 0.7 µM (≈ 2.01 µg/mL) | 0.3 µM (≈ 0.86 µg/mL) | MIC (Acinetobacter baumannii [15]): 1.4 µM (≈ 4.01 µg/mL); MIC (Acinetobacter baumannii [16]): 0.7 µM (≈ 2.01 µg/mL); MIC (Acinetobacter baumannii [17]): 0.7 µM (≈ 2.01 µg/mL); MIC (Acinetobacter baumannii [18]): 0.7 µM (≈ 2.01 µg/mL); MIC (Acinetobacter baumannii [19]): 0.7 µM (≈ 2.01 µg/mL); MIC (Acinetobacter baumannii [20]): 0.7 µM (≈ 2.01 µg/mL); MIC (Acinetobacter baumannii [24]): 0.7 µM (≈ 2.01 µg/mL) |
| CC(=O)N[C@H](CCCCN)C(=O)N[C@H](CC(C)C)C(=O)N[C@H](CCCCN)C(=O)N[C@H](CO)C(=O)N[C@H](CC(C)C)C(=O)N[C@H](CC(C)C)C(=O)N[C@H](CCCCN)C(=O)N[C@@H](C(=O)N[C@H](CC(C)C)C(=O)N[C@H](CO)C(=O)N[C@H](CCCCN)C(=O)N[C@H](C)C(=O)N[C@H](CCCCN)C(=O)N[C@H](C)C(=O)N[C@H](C)C(=O)N[C@H](CCCCN)C(=O)N[C@H](CC(C)C)C(=O)N[C@H](CCCCN)C(=O)N[C@@H](C(=O)N[C@H](CC(C)C)C(=O)N[C@H](CC(C)C)C(=O)N[C@H](CCCCN)C(=O)N[C@H](C)C(=O)N[C@H](CC(C)C)C(=O)N[C@H](CO)C(=O)N[C@H](CO)C(N)=O)[C@H](C)O)[C@H](C)O (Ac-[dK][dL][dK][dS][dL][dL][dK][dT][dL][dS][dK][dA][dK][dA][dA][dK][dL][dK][dT][dL][dL][dK][dA][dL][dS][dS]-NH2) | 0.7 µM | 0.7 µM (≈ 1.98 µg/mL) | 0.7 µM (≈ 1.98 µg/mL) | 1.4 µM (≈ 3.95 µg/mL) | 1.4 µM (≈ 3.95 µg/mL) | 0.7 µM (≈ 1.98 µg/mL) | 1.4 µM (≈ 3.95 µg/mL) | 0.7 µM (≈ 1.98 µg/mL) | 0.7 µM (≈ 1.98 µg/mL) | 1.4 µM (≈ 3.95 µg/mL) | 1.4 µM (≈ 3.95 µg/mL) | 0.7 µM (≈ 1.98 µg/mL) | 1.4 µM (≈ 3.95 µg/mL) | 0.7 µM (≈ 1.98 µg/mL) | 0.7 µM (≈ 1.98 µg/mL) | 0.7 µM (≈ 1.98 µg/mL) | 1.5 µM (≈ 4.24 µg/mL) | 0.7 µM (≈ 1.98 µg/mL) | 0.7 µM (≈ 1.98 µg/mL) | 0.7 µM (≈ 1.98 µg/mL) | MIC (Acinetobacter baumannii [28]): 0.7 µM (≈ 1.98 µg/mL); MIC (Acinetobacter baumannii [15]): 1.4 µM (≈ 3.95 µg/mL); MIC (Acinetobacter baumannii [16]): 1.4 µM (≈ 3.95 µg/mL); MIC (Acinetobacter baumannii [29]): 0.7 µM (≈ 1.98 µg/mL); MIC (Acinetobacter baumannii [17]): 1.4 µM (≈ 3.95 µg/mL); MIC (Acinetobacter baumannii [18]): 1.4 µM (≈ 3.95 µg/mL); MIC (Acinetobacter baumannii [20]): 0.7 µM (≈ 1.98 µg/mL); MIC (Acinetobacter baumannii [24]): 0.7 µM (≈ 1.98 µg/mL) |
| CC(=O)N[C@H](CCCCN)C(=O)N[C@H](CC(C)C)C(=O)N[C@H](CCCN)C(=O)N[C@H](CO)C(=O)N[C@H](CC(C)C)C(=O)N[C@H](CC(C)C)C(=O)N[C@H](CCCN)C(=O)N[C@@H](C(=O)N[C@H](CC(C)C)C(=O)N[C@H](CO)C(=O)N[C@H](CCCN)C(=O)N[C@H](C)C(=O)N[C@H](CCCCN)C(=O)N[C@H](C)C(=O)N[C@H](C)C(=O)N[C@H](CCCCN)C(=O)N[C@H](CC(C)C)C(=O)N[C@H](CCCN)C(=O)N[C@@H](C(=O)N[C@H](CC(C)C)C(=O)N[C@H](CC(C)C)C(=O)N[C@H](CCCN)C(=O)N[C@H](C)C(=O)N[C@H](CC(C)C)C(=O)N[C@H](CO)C(=O)N[C@H](CCCN)C(N)=O)[C@H](C)O)[C@H](C)O (Ac-[dK][dL][dOrn][dS][dL][dL][dOrn][dT][dL][dS][dOrn][dA][dK][dA][dA][dK][dL][dOrn][dT][dL][dL][dOrn][dA][dL][dS][dOrn]-NH2) |  | 0.4 µM (≈ 1.11 µg/mL) |  |  |  |  |  |  |  |  |  |  |  |  | 0.4 µM (≈ 1.11 µg/mL) | 0.4 µM (≈ 1.11 µg/mL) | 0.4 µM (≈ 1.11 µg/mL) | 0.7 µM (≈ 1.95 µg/mL) | 0.7 µM (≈ 1.95 µg/mL) | 0.7 µM (≈ 1.95 µg/mL) |  |
